# Compound activity from PubChem BioAssay.
# p97 ATPase inh – inhibitors of human p97 ATPase, primary screen, biochemical. recombinant p97 ATPase, Kinase-Glo ATP luminescence, 3 h. inhibition, % at 8 µM. actives 0.42% (n = 220,000). AID 1481, 2009; in the data active means inhibition above about 15%;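 further: 0% = DMSO vehicle and 100% = wells lacking enzyme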
# Target sequence (P55072 whole entry, looked up): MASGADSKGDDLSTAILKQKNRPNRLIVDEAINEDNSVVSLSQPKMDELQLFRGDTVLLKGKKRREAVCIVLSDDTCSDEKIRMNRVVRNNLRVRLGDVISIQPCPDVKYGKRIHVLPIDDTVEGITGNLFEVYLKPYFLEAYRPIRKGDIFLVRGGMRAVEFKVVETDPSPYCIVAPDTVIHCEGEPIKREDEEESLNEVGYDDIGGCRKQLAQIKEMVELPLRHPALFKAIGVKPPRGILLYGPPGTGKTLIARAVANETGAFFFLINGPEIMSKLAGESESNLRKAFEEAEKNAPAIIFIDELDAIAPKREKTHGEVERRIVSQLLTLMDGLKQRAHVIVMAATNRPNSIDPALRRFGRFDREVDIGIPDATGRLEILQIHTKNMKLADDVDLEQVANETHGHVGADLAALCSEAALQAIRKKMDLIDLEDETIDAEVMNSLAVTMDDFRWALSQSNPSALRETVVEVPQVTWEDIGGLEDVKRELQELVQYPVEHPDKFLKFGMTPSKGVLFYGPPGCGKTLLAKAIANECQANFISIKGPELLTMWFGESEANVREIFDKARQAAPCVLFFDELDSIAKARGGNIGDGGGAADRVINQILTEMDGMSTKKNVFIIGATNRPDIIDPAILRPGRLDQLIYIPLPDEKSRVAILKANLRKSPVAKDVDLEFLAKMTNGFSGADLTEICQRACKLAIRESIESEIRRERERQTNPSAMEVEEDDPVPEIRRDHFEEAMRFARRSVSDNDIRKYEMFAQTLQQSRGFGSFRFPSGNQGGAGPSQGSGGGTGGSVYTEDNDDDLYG
# CHOP inhibitor – inhibitors of CHOP promoter induction, primary screen, cell-based, unfolded protein response, luciferase reporter; CHO-K1 CHOP-promoter luciferase, tunicamycin-induced, 15-18 h; inhibition, % at 10 µM; actives 3.8% (n = 220,000); AID 2732, 2010;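 active means compounds that reduced the stress-induced luciferase reporter signal by more than about 70% of percent inhibition, limit read from the data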;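 further: 0% = tunicamycin plus vehicle and 100% = wells without tunicamycin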
# UPR CHOP act – activators of apoptotic CHOP UPR arm, primary screen, cell-based, CHO-CHOP luciferase reporter, luminescence, uHTS. actives 0.34% (n = 330,000). UPR activation; percent of tunicamycin response over DMSO baseline. activation, % at 10 µM;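 active means at 10 µM dose, activation of 40% or more, normalized to positive control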;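 further: 100% = tunicamycin at 10 µg/mL and 0% = DMSO alone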
#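 Test system: CHO CHOP reporter cells. Input: 500 CHO-CHOP cells per well. Medium: F12 with 10% FBS. Technique: luciferase luminescence. Measure: percent activation relative to tunicamycin control. Dosing: 10 µM compound, 0.5% DMSO. Timing: 16-18 h cell attachment, then 6 h compound exposure, 37 °C.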
# UPR XBP1 act – activators of adaptive XBP1 UPR arm, primary screen, cell-based, CHO-XBP1 luciferase reporter, luminescence, uHTS; IRE1-XBP1 UPR activation; percent of tunicamycin response, DMSO as zero; activation, % at 20 µM; actives 0.33% (n = 330,000); AID 463104, 2010;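 active means versus positive control, 20 µM dose yields 30% or more activation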;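 further: 100% = tunicamycin at 10 µg/mL and 0% = DMSO only wells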
#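 Material: IRE1-XBP1 luciferase reporter CHO line / Quantity: one thousand reporter cells per well / Buffer or medium: F12 with 10% serum / Compound: 20 µM single concentration, DMSO 1% / Times: 6 h treatment, 37 °C / Detection: Steady-Glo luciferase glow luminescence, 10 min after reagent addition / Benchmarks: tunicamycin high, DMSO low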
# NS3 helicase inh – inhibitors of HCV NS3 helicase, primary screen, biochemical, Cy5 molecular beacon fluorescence | NS3 helicase DNA unwinding | AID 1800, 2009 | inhibition, % at 10.9 µM | Hepatitis C virus NS3 helicase | actives 0.56% (n = 290,000);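 active means inhibition above the mean of all tested compounds plus 3 SD, set per campaign, cut at about 35% in these data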;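 further: 0% = DMSO wells and 100% = thioflavine S control wells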
#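 Compound dosing – single dose, 10.9 µM nominal final, DMSO 0.8% final · System – NS3 helicase fragment of HCV · Buffer or medium – MOPS pH 6.5, MgCl2, DTT, Tween20, BSA · Signal – Cy5 beacon fluorescence read at start and 1 h · Also added – annealed dual-labelled DNA beacon duplex, ATP-started · Schedule – 1 h at 25 °C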
# PfM18AAP inh-1 – PfM18AAP inhibitors, malaria aminopeptidase, primary screen, biochemical, QFRET, recombinant enzyme; inhibition, % at 7.35 µM; AID 1822, 2009; H-Glu-NHMec fluorogenic cleavage; actives 1.2% (n = 290,000);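 active means inhibition above the campaign mean inhibition over all tested compounds plus 3 SD, cut at about 28% in these data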;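 further: 0% = plate median of test compound wells and 100% = 2 mM ZnCl2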
# p97 inh conf – p97 ATPase inhibitors, retest, confirmation, biochemical; shares compounds with p97 ATPase inh; recombinant p97 ATPase, Kinase-Glo ATP luminescence; inhibition, % at 8 µM; actives 44% (n = 760);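 active means percent inhibition of p97 ATPase above a set limit, the primary screen's mean plus 3 SD, cut at about 15% in these data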;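 further: 0% = DMSO wells and 100% = wells lacking p97 protein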
# NS3 hel confirm – HCV NS3 helicase inhibitors, retest, confirmation, biochemical, Cy5 molecular beacon fluorescence, triplicate; shares compounds with NS3 helicase inh; NS3 helicase DNA unwinding; inhibition, % at 10.9 µM; actives 31% (n = 1,600);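 active means inhibition above the mean of all tested compounds plus 3 SD, cutoff set per campaign, cut at about 36% in these data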
# FID counter trip – compounds displacing fluorescent DNA intercalator, artefact control for HCV NS3 helicase inhibitor project, biochemical, FID fluorescence, triplicate; actives 4% (n = 1,600); shares compounds with NS3 helicase inh; inhibition, % at 7.9 µM; DNA fluorescent intercalator displacement; in the data active means inhibition above about 37%;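 further: 0% = vehicle and 100% = reference compound; higher means more displacement of ethidium bromide from the DNA hairpin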
# DNA FID DR – compounds displacing fluorescent intercalator from DNA, dose response, counter-screen for HCV NS3 helicase inhibitor project, biochemical, fluorescence. shares compounds with NS3 helicase inh. fluorescent intercalator displacement from DNA. IC50, µM. 120 tested, under 10 active. AID 2172, 2009; call rule not given here
# PfM18AAP inh-2 – PfM18AAP inhibitors, malaria aminopeptidase, confirmation, biochemical, QFRET, recombinant enzyme, triplicate. AID 2170, 2009. actives 28% (n = 2,400). shares compounds with PfM18AAP inh-1. H-Glu-NHMec fluorogenic cleavage. inhibition, % at 7.35 µM;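 active means mean inhibition over replicate wells above the hit cutoff set for the earlier primary screen, cut at about 29% in these data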;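 further: 0% = median of test compound wells and 100% = 2 mM ZnCl2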
# CTSL1 confirm – cathepsin L1 inhibitors, retest, confirmation, counter-screen for PFM18AAP inhibitor project, biochemical, QFRET, triplicate; shares compounds with PfM18AAP inh-1; purified cathepsin L1, Z-Leu-Arg-MCA fluorescence; inhibition, % at 5.96 µM; 2,400 tested, under 10 active; AID 2178, 2009;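 active means average inhibition across replicates above the hit cutoff set in the earlier primary screen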;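 further: 0% = median of test compound wells and 100% = Z-Phe-Ala-diazomethylketone 1 µM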
# CHOP inh conf – retest of CHOP induction inhibitors, confirmation, cell-based; shares compounds with CHOP inhibitor; AID 504437, 2011; actives 45% (n = 2,100); CHO-CHOP promoter luciferase reporter, tunicamycin-induced, luminescence; inhibition, % at 10 µM;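 active means mean of three repeat readings of reporter signal inhibition above a set limit, cut at about 70% in these data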;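 further: 0% = tunicamycin plus vehicle and 100% = wells lacking tunicamycin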
# UPR CHOP confirm – activators of apoptotic CHOP UPR arm, confirmation, cell-based, CHO-CHOP luciferase reporter, single concentration; AID 463112, 2010; actives 64% (n = 1,000); CHO-CHOP cells, CHOP-luciferase reporter luminescence; percent of tunicamycin response, DMSO as zero; shares compounds with UPR CHOP act; activation, % at 10 µM; in the data active means activation above about 33%;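 further: 0% = DMSO wells and 100% = tunicamycin 10 µg/mL wells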
# UPR XBP1 confirm – IRE1-XBP1 UPR arm activators, confirmation, cell-based, CHO-XBP1 luciferase reporter, luminescence, single concentration; actives 63% (n = 1,000); shares compounds with UPR XBP1 act; AID 485299, 2010; activation, % at 20 µM;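 active means reporter signal at least 30% of the positive control's activation in two or more of four replicate wells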;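 further: plate controls were DMSO negative control for no effect and tunicamycin 10 µg/mL positive control for full effect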
# Starred values were filed as active, the others as inactive; nt = no result shown. A selection: hits, their analogues and other compounds. The true share with any hit is near 4.5%.
SMILES,p97 ATPase inh,CHOP inhibitor,UPR CHOP act,UPR XBP1 act,NS3 helicase inh,PfM18AAP inh-1,p97 inh conf,others
COc1cc(/C=C2\SC(=S)N(Nc3ccccc3)C2=O)ccc1O,7.7,-1.4,5.6,6.9,-4.0,23.2,nt,
Fc1ccc(Nc2nc(NCc3ccco3)c3ccccc3n2)cc1,27.5*,97.4*,27.3,30.6*,-97.5,-4.0,34.2*,CHOP inh conf=73.1*;UPR XBP1 confirm=33.4*
Nc1ncnc2c1ncn2[C@@H]1O[C@H](CNC(=O)[C@@H](N)COCc2ccccc2)[C@@H](O)[C@H]1O,nt,nt,0.5,-1.6,nt,nt,nt,
O=C(NC1CCN(Cc2ccc(Cl)c(Cl)c2)CC1)c1ccccc1,nt,nt,-1.2,-5.8,-12.4,2.0,nt,
O=C(CCl)Nc1cc(-c2ccccc2)nn1-c1ccccc1,19.5*,nt,11.9,-5.9,-8.3,4.0,31.9*,CHOP inh conf=83.4*
Cc1cc(C)c2c(c1)/C(=N/NS(=O)(=O)c1ccccc1)CCC2,1.6,16.8,0.9,-1.8,-10.6,-9.3,nt,
O=C(NNC(=O)c1cccc2ccccc12)c1ccccc1O,nt,nt,-1.2,-2.1,3.1,20.6,nt,
CC1CCCC(C)N1CCCNC(=O)Cn1c(=O)c2cccn2c2cccnc21 (configuration not stated),nt,nt,-0.5,-5.0,0.7,4.7,nt,
CCSc1nnc(NC(=O)c2nc(S(=O)(=O)Cc3ccc(F)cc3)ncc2Cl)s1,nt,nt,25.3,-8.1,3.9,-21.7,nt,
CCCCn1c(NS(=O)(=O)c2ccc(C)cc2)c(S(=O)(=O)c2ccccc2)c2nc3ccccc3nc21,24.1*,104.2*,nt,nt,37.8*,8.7,39.0*,NS3 hel confirm=71.7*;FID counter trip=-3.1;DNA FID DR=>79.4;CHOP inh conf=88.7*
Cc1ccc(-c2cc(NC(=O)CCl)n(-c3ccccc3)n2)cc1,23.5*,nt,82.0*,-1.3,0.4,4.5,25.2*,CHOP inh conf=-150.0;UPR CHOP confirm=99.4*
COc1ccc(-c2nc(-c3ccc(NC(=O)c4ccc(Br)o4)cc3)no2)cc1OC,16.9*,102.9*,29.9,34.6*,-8.2,3.8,2.1,CHOP inh conf=109.6*;UPR XBP1 confirm=15.6
O=C1CC(c2ccco2)CC(O)=C1C=Nc1cc(Cl)ccc1O (configuration not stated),3.9,-5.0,15.6,3.6,42.5*,33.2*,nt,NS3 hel confirm=1.1;FID counter trip=13.3;PfM18AAP inh-2=-10.3;CTSL1 confirm=0.2
c1ccc(CNc2nc(NCc3ccccc3)c3ccccc3n2)cc1,43.8*,33.3,24.1,58.8*,-39.2,0.4,40.9*,UPR XBP1 confirm=30.1
COc1ccc2c(C(=O)CCl)c[nH]c2c1,35.6*,-149.1,237.9*,-5.2,7.8,-1.1,42.8*,UPR CHOP confirm=205.3*
COc1ccc(NC(=O)CN(C)C(=O)c2oc3ccccc3c2C)cc1,3.3,24.0,-0.2,-3.3,2.8,-4.3,nt,
O=C(CCl)Nc1cccc(-c2cnc3ccccc3n2)c1,17.9*,nt,-0.7,-3.8,-14.1,-3.5,34.7*,CHOP inh conf=83.9*
COc1cccc(-n2c(SCc3cc(=O)oc4cc(O)c(O)cc34)nc3ccccc3c2=O)c1,39.8*,31.3,nt,nt,85.9*,55.9*,39.8*,NS3 hel confirm=134.2*;FID counter trip=0.5;DNA FID DR=>79.4;PfM18AAP inh-2=-10.1;CTSL1 confirm=5.9
Cc1cc(C)c2cc(CN(CC3CCCO3)C(=S)NCc3ccco3)c(=O)[nH]c2c1 (configuration not stated),-2.5,18.9,-0.6,-2.7,6.9,-7.1,nt,
COc1ccc(C2NC(=S)N3C(c4ccc(OC)cc4)NC(=S)N23)cc1 (configuration not stated),4.2,20.1,2.5,0.8,-0.3,13.5,nt,
COc1cccc(Oc2cn[nH]c2-c2ccc(O)cc2O)c1,0.8,nt,0.7,-2.0,-8.4,9.8,nt,
COc1ccc(C(CNC(=O)c2ccc(-c3nc4ccccc4s3)o2)N2CCCC2)cc1 (configuration not stated),nt,nt,5.6,0.2,nt,nt,nt,
Oc1ccc(/C=N/Nc2ccnc3cc(Cl)ccc23)cc1O,33.3*,43.3,192.7*,20.0,-15.2,28.7*,41.1*,UPR CHOP confirm=150.7*
COc1ccc(-c2sc(Nc3ccc(F)c(F)c3F)nc2CCC(=O)NN)cc1,nt,nt,-0.3,0.4,-0.9,7.8,nt,
O=S(=O)(c1ccc(Cl)cc1)c1snnc1-c1ccccc1,15.8*,nt,63.9*,12.2,2.2,11.2,13.3,CHOP inh conf=-81.9;UPR CHOP confirm=55.5*
O=C(CSc1nc2nn(-c3ccccc3)c(=O)c-2c2n1CCCCC2)Nc1cccc(F)c1,nt,nt,5.7,-2.6,nt,nt,nt,
Cc1ccc(-c2nn(-c3ccccc3)cc2NC(=O)CCl)cc1,16.3*,104.5*,81.6*,-5.3,-10.2,23.4,29.1*,UPR CHOP confirm=0.3
Cc1c(C(=O)c2no[n+]([O-])c2C(=O)c2cnn(C)c2C)cnn1C,33.8*,4.4,55.0*,-7.3,6.2,58.7*,36.2*,PfM18AAP inh-2=77.4*;CTSL1 confirm=4.8;UPR CHOP confirm=91.2*
